# A selection: hits, their analogues and other compounds. The true share with any hit is near 2.2%.
# FN deposition inh: fibronectin deposition inhibition. inhibition, % at 12.6 µM. AID 743247. actives 0.086% (n = 350,000). AH1F fibroblasts, Alexa488-fibronectin deposition fluorescence, overnight;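 active = mean inhibition across replicates of 30% or more, regardless of how many single replicates reach that level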;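 also: positive control wells lacked labelled fibronectin entirely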
#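 Assay system: AH1F fibroblasts / Quantity: 10000 cells per well / Medium: DMEM plus 2% serum, read in PBS / Reagent: labelled fibronectin 24 nM / Dosing: single dose, pinned / Times: 1 h cell attachment, overnight exposure to compound and label / Signal: fluorescence, ex 485 nm, em 525 nm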
# PGC1a acetyl inh: modulators of PGC1a acetylation | inhibition, % at 15.6 µM | U2OS PGC1a acetylation, AlphaScreen anti-acetyl-lysine; with virally co-expressed GCN5 acetyltransferase | actives 0.17% (n = 350,000) | AID 651687;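 active = every replicate shows inhibition of at least 40%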;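 also: 0% = neutral control wells and 100% = positive control wells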
# FGF22 binding: shifts melting point of recombinant human FGF22. AID 651658. actives 1.5% (n = 340,000). activity (Tm shift, normalised), % at 9.99 µM. recombinant FGF22 thermal shift, SYPRO orange fluorescence; percent of sucrose octasulfate shift, DMSO zero;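 active = mean Tm shift, scaled 0 neutral to 100 positive control, at about 1.3% or above, every replicate too, limit read from the data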
# Target sequence (Q9HCT0 whole entry, looked up): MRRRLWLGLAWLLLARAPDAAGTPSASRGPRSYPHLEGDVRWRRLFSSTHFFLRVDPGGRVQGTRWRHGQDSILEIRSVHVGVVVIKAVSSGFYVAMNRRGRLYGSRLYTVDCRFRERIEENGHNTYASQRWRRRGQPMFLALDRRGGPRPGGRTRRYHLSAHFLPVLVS
# SIRT5 inh: blocks human SIRT5 desuccinylation of peptide. Purified SirT5, succinyl-peptide AMC, trypsin-coupled fluorescence. actives 1.1% (n = 330,000). Q9NXA8. inhibition, % at 15 µM; in the data active = inhibition above about 15%
# Target sequence (Q9NXA8 whole entry, looked up): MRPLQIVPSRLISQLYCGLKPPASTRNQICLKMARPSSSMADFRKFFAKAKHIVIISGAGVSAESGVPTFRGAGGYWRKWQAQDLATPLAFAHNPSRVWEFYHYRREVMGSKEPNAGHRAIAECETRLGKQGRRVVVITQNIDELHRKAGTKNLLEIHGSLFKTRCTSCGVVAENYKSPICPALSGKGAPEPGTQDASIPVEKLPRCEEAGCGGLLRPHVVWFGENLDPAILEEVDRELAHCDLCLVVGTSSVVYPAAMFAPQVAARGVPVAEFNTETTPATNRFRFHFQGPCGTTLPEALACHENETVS
# ERAP1 HTS inh: ERAP1 (human) enzyme inhibition | recombinant ERAP1, Leu-AMC fluorescence, 60 min | AID 652197 | actives 0.15% (n = 340,000) | inhibition, % at 10.7 µM;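 active = mean replicate inhibition of at least 30%, or all replicates individually reaching that 30% level; inactive = mean below 30% and not every replicate reaching it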;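 also: 0% = neutral control wells and 100% = L-leucinethiol positive control wells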
# * marks the source's active call; other numbers are inactive results; x = no result given.
SMILES,FN deposition inh,PGC1a acetyl inh,FGF22 binding,SIRT5 inh,ERAP1 HTS inh
C[C@H](CO)N1C[C@H](C)[C@H](CN(C)C(=O)Nc2ccc(C(F)(F)F)cc2)OCCCC[C@H](C)Oc2ccc(NC(=O)Nc3ccc(F)cc3)cc2C1=O,2.5,-7.8,0.1,16.7*,2.9
C[C@@H]1CN([C@H](C)CO)C(=O)c2cccc(NC(=O)c3ccc(-c4nccs4)cc3)c2O[C@H]1CN(C)Cc1ccc(C(=O)O)cc1,x,7.5,0.5,1.6,3.7
OC1(c2cccs2)CN(c2ccccc2)C2=[N+]1CCCC2 (stereo not given),10.2,-7.4,43.4*,-2.0,0.2
COc1ccc(S(=O)(=O)N(C)C[C@@H]2Oc3ncc(C#CC4(O)CCCC4)cc3C(=O)N([C@@H](C)CO)C[C@H]2C)cc1,x,-2.1,0.2,0.6,0.7
CCCc1cn(CC[C@@H]2CC[C@H](NC(=O)C3CCCCC3)[C@H](CO)O2)nn1,x,0.6,0.3,-1.3,-1.1
Cc1noc(C)c1COc1ccc(C(=O)OCC(=O)NCCN2C(=O)CSC2=O)cc1,-0.1,-9.5,43.5*,-2.3,-7.4
CCOC(=O)/C(=N/Nc1ccc(OC)cc1)Sc1nnc(CCc2ccccc2)n1-c1ccccc1,-5.6,x,-0.3,21.5*,-0.5
C[C@@H]1CN([C@@H](C)CO)C(=O)c2ccccc2-c2ccccc2CO[C@H]1CN(C)S(=O)(=O)c1cccs1,-3.7,-1.3,-0.3,-0.1,-2.2
O=C(CCS(=O)(=O)c1ccccc1)Nc1ccc(-c2nc3ccccc3s2)cc1,-12.1,-18.1,43.8*,-2.2,-0.7
COc1ccc2ccc3cccc[n+]3c2c1,-12.5,x,0.0,-35.3,43.2*
O=C1N=c2ccccc2=C1c1sc(NS(=O)(=O)Cc2ccccc2)nc1O,-5.1,-2.3,1.3*,3.1,2.0
O=C(C[C@H]1CC[C@@H]2[C@H](COC[C@H](O)CN2Cc2ccc(C(F)(F)F)cc2)O1)NCCc1ccccc1,-23.6,-8.3,-0.2,1.3,1.3
O=C(/C=C/c1cccc([N+](=O)[O-])c1)Nc1cccc(NC(=O)c2cccs2)c1,-15.9,0.4,1.7*,0.3,3.2
C[C@H]1CN([C@@H](C)CO)S(=O)(=O)c2ccc(/C=C/c3ccccc3)cc2O[C@H]1CN(C)C(=O)Nc1cc(F)ccc1F,7.1,-12.7,1.8*,22.3*,1.2
Cc1cc(N2CCOCC2)nc(N2CCOCC2)n1,6.9,3.5,43.4*,-1.4,-2.4
COc1ccc(-c2oc3ncnc(NCCN4CCOCC4)c3c2-c2ccc(OC)cc2)cc1,x,13.9,x,x,x
Nc1ncnc2c1ncn2[C@@H]1O[C@H](CO)[C@@H](O)[C@@H]1O,8.5,10.5,0.0,-0.4,1.1
CCCCNc1nc(N)ncc1[N+](=O)[O-],1.5,x,-0.2,30.0*,2.4
O=C1CNC(=O)/C1=C/c1ccc(Br)cc1,-5.5,-3.7,0.0,24.9*,2.2
CCc1ccc(-c2cn3c(n2)SCC3)cc1,5.6,-2.6,43.0*,6.9,4.4
Cc1cc(C)n2c(Nc3ccc4c(c3)OCCO4)c(-c3cc4ccccc4o3)nc2n1,10.1,x,-0.3,-4.5,0.0
CN1C(=O)c2cc(NC(=O)Nc3cccc(Cl)c3)ccc2OC[C@@H]2O[C@H](CC(=O)O)CC[C@H]21,-5.7,1.2,0.1,-2.2,-2.2
COc1ccccc1CNC(=O)C[C@H]1CC[C@H]2[C@@H](COC[C@@H](O)CN2Cc2cccc(-c3ccncc3)c2)O1,4.1,-6.6,-0.1,0.7,0.5
CC(C)(C)OC(=O)NCc1ccc(CNC(=O)c2[nH]cnc2C(=O)N[C@@H](Cc2ccccc2)C(=O)OC(C)(C)C)cc1,6.3,-20.4,12.5*,x,x
COc1ccc(NC(=O)COC(=O)C2=COCCO2)cc1OC,-0.3,9.8,43.7*,-4.7,1.2
SMILES,FN deposition inh,PGC1a acetyl inh,FGF22 binding,SIRT5 inh,ERAP1 HTS inh
O=C(O)C1CCC(Cn2c(SCc3cc(=O)n4cc(Br)ccc4n3)nc3ccsc3c2=O)CC1 (stereo not given),5.5,11.6,0.0,16.7*,-27.8
COc1ccc(NC(=O)c2ccc(NC(=O)c3ccncc3)cc2)cc1,2.2,3.5,0.6,-3.6,-1.8
CCOc1ccc(NC(=O)CN2C(=O)S/C(=C/c3cccn3C)C2=O)cc1,x,2.7,0.1,111.9*,-0.2
C[C@@H]1CN([C@@H](C)CO)C(=O)c2cc(-c3ccc(C#N)cc3)cnc2O[C@H]1CN(C)C(=O)Nc1ccccc1,x,-16.5,0.6,-18.0,1.9
CNC(=S)N1N=C(c2ccc(Br)cc2)CC1c1ccc(OC)cc1 (stereo not given),4.3,x,x,x,x
O=C(C[C@H]1C[C@@H]2c3cc(NC(=O)C4CCC4)ccc3O[C@@H]2[C@H](CO)O1)NCc1cc(F)ccc1F,-4.3,5.8,-0.5,3.4,0.6
COc1ccc(Nc2nc3ccccc3s2)cc1,x,10.3,2.6*,-1.1,0.7
Cc1ccc(S(=O)(=O)N(C)C[C@H]2OCCCC[C@@H](C)Oc3ccc(NS(=O)(=O)c4ccc(Cl)cc4)cc3C(=O)N([C@@H](C)CO)C[C@H]2C)cc1,-5.5,-5.2,-0.1,22.1*,-1.2
CCCCCC(=O)N1C[C@H](n2cc(-c3ccc(F)cc3)nn2)[C@@H](O)C[C@@H]1c1ccc(C)cc1,-1.7,66.6*,-0.3,1.9,x
CC(C)C#Cc1cnc2c(c1)C(=O)N([C@@H](C)CO)C[C@H](C)[C@H](CN(C)C(=O)c1ccccc1)O2,x,-1.1,0.1,16.7*,-0.6
C[C@@H]1CN([C@@H](C)CO)S(=O)(=O)c2ccc(/C=C/c3ccccc3)cc2O[C@H]1CN(C)C(=O)NC1CCCC1,7.5,-1.9,0.1,16.2*,0.0
COc1ccccc1NC(=O)N[C@H]1CC[C@@H](CCn2cc(-c3ccccc3)nn2)O[C@@H]1CO,x,0.8,-0.1,8.6,-0.1
CCC(=O)N[C@H]1CC[C@@H](CCn2cc(-c3cccc(OC)c3)nn2)O[C@H]1CO,x,-1.5,0.1,2.1,-0.4
C[C@H](NC(=O)[C@H]1[C@H](CO)[C@H]2Cn3c(ccc(-c4ccccc4)c3=O)[C@@H]1N2C)c1ccccc1,x,x,0.2,-2.3,-1.6
CC(=O)c1cc(N2CCOCC2)ccc1[N+](=O)[O-],-7.2,-6.4,-0.1,15.5*,2.8

# Screening results from PubChem.
